≈ marks a conversion by molar mass, not a printed value.
Assays:
[1] = test system: Klebsiella pneumoniae; test: Antibacterial activity against 10^4 CFU Klebsiella pneumoniae 09-23 after 18 hrs by CLSI agar dilution method; type: functional; settings: 09-23, 18 h
[2] = test system: Staphylococcus epidermidis; test: Antibacterial activity against 10^4 CFU methicillin-sensitive Staphylococcus epidermidis 09-6 after 18 hrs by CLSI agar dilution method; type: functional; settings: 09-6, 18 h
[3] = Cytotoxicity against MDCK cells after 48 hrs by CPE assay; type: cell-based, Canis lupus familiaris; settings: dog
Summary of the method: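 MDCK cells kept in Minimum Essential Medium with Earle's salt plus 10% fetal bovine serum at 37 °C, 5% CO₂. […] Medium then replaced by assay medium with or without compound. After 48 h exposure, viability read by CPE assay. CC₅₀ calculated by Reed–Muench analysis.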

[4] = test system: Pseudomonas aeruginosa; test: Antibacterial activity against 10^4 CFU Pseudomonas aeruginosa ATCC 27853 after 18 hrs by CLSI agar dilution method; type: functional; settings: ATCC 27853, 18 h
[5] = test system: Staphylococcus epidermidis; test: Antibacterial activity against 10^4 CFU methicillin-resistant Staphylococcus epidermidis 09-2 after 18 hrs by CLSI agar dilution method; type: functional; settings: 09-2, 18 h
[6] = test system: Enterococcus faecalis; test: Antibacterial activity against 10^4 CFU Enterococcus faecalis 08-12 after 18 hrs by CLSI agar dilution method; type: functional; settings: 08-12, 18 h
[7] = test system: Staphylococcus aureus; test: Antibacterial activity against 10^4 CFU methicillin-sensitive Staphylococcus aureus 08-1 after 18 hrs by CLSI agar dilution method; type: functional; settings: 08-1, 18 h
[8] = test system: Escherichia coli; test: Antibacterial activity against 10^4 CFU Escherichia coli 08-21 after 18 hrs by CLSI agar dilution method; type: functional; settings: 08-21, 18 h
[9] = test system: Enterococcus faecium; test: Antibacterial activity against 10^4 CFU Enterococcus faecium 06-7 after 18 hrs by CLSI agar dilution method; type: functional; settings: 06-7, 18 h
[10] = test system: Enterococcus faecalis; test: Ratio of levofloxacin MIC to compound MIC for Enterococcus faecalis; type: functional
Summary of the method: (§1)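 MICs were measured by agar dilution on plates carrying serial twofold dilutions from […] down to 0.03. Plates were inoculated with 10⁴ cfu and incubated at 35 °C for 18 h. MIC was taken as the lowest concentration giving no visible growth. The ratio is the reference quinolone MIC divided by the test compound MIC for the same strain.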

[11] = test system: Streptococcus pneumoniae; test: Antibacterial activity against 10^4 CFU Streptococcus pneumoniae 08-4 after 18 hrs by CLSI agar dilution method; type: functional; settings: 08-4, 18 h
[12] = test system: Enterococcus faecalis; test: Ratio of gatifloxacin MIC to compound MIC for Enterococcus faecalis; type: functional; summary of the method: as §1
[13] = test system: Klebsiella pneumoniae; test: Antibacterial activity against 10^4 CFU Klebsiella pneumoniae 09-22 after 18 hrs by CLSI agar dilution method; type: functional; settings: 09-22, 18 h
[14] = test system: Staphylococcus aureus; test: Antibacterial activity against 10^4 CFU methicillin-resistant Staphylococcus aureus 08-1 after 18 hrs by CLSI agar dilution method; type: functional; settings: 08-1, 18 h
[15] = test system: Enterococcus faecalis; test: Antibacterial activity against 10^4 CFU Enterococcus faecalis 08-10 after 18 hrs by CLSI agar dilution method; type: functional; settings: 08-10, 18 h
[16] = test system: Escherichia coli; test: Antibacterial activity against 10^4 CFU Escherichia coli ATCC 25922 after 18 hrs by CLSI agar dilution method; type: functional; settings: ATCC 25922, 18 h
[17] = test system: Staphylococcus aureus; test: Antibacterial activity against 10^4 CFU Staphylococcus aureus ATCC 25923 after 18 hrs by CLSI agar dilution method; type: functional; settings: ATCC 25923, 18 h
[18] = test system: Staphylococcus epidermidis; test: Ratio of levofloxacin MIC to compound MIC for methicillin-sensitive Staphylococcus epidermidis 09-6; type: functional; summary of the method: as §1
[19] = test system: Enterococcus faecium; test: Antibacterial activity against 10^4 CFU Enterococcus faecium 08-2 after 18 hrs by CLSI agar dilution method; type: functional; settings: 08-2, 18 h
[20] = test system: Enterococcus faecalis; test: Ratio of gemifloxacin MIC to compound MIC for Enterococcus faecalis; type: functional; summary of the method: as §1
[21] = test system: Pseudomonas aeruginosa; test: Antibacterial activity against 10^4 CFU Pseudomonas aeruginosa 09-32 after 18 hrs by CLSI agar dilution method; type: functional; settings: 09-32, 18 h
[22] = test system: Streptococcus pneumoniae; test: Ratio of levofloxacin MIC to compound MIC for Streptococcus pneumoniae 08-4; type: functional; summary of the method: as §1

## CO/N=C1\CN(c2c(F)cc3c(=O)c(C(=O)O)cn(C4CC4)c3c2OC)CCC1(C)N (configuration not stated)
[1]
  MIC: > 128 µg/mL
[2]
  MIC: 0.25 µg/mL (≈ 0.578 µM)
[3]
  CC50 at 48 h: 729 µM
[4]
  MIC: 16 µg/mL (≈ 37 µM)
[5]
  MIC: 0.25 µg/mL (≈ 0.578 µM)
[6]
  MIC: 1 µg/mL (≈ 2.31 µM)
[7]
  MIC: 0.25 µg/mL (≈ 0.578 µM)
[8]
  MIC: > 128 µg/mL
[9]
  MIC: > 128 µg/mL
[10]
  Ratio: 4
[11]
  MIC: 0.5 µg/mL (≈ 1.16 µM)
[12]
  Ratio: 4
[13]
  MIC: > 128 µg/mL
[14]
  MIC: 0.25 µg/mL (≈ 0.578 µM)
[15]
  MIC: 1 µg/mL (≈ 2.31 µM)
[16]
  MIC: > 128 µg/mL
[17]
  MIC: 0.125 µg/mL (≈ 0.289 µM)
[18]
  Ratio: 16
[19]
  MIC: > 128 µg/mL
[20]
  Ratio: 4
[21]
  MIC: 8 µg/mL (≈ 18.5 µM)
[22]
  Ratio: 4

From ChEMBL document CHEMBL1781961, “Synthesis and in vitro antibacterial activity of 7-(3-alkoxyimino-4-amino-4-methylpiperidin-1-yl) fluoroquinolone derivatives” (Eur J Med Chem, 2011)
